Screens deposited in PubChem by Broad Institute.
Env fusion inh: inhibitors of HIV-1 Env-driven cell-cell fusion, primary screen, HeLa-JRFL effector, CEM21 target cells, luciferase. AID 651610, 2012. inhibition, % at 12.3 µM. hit rate 1.1% among 360,000;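 active means mean replicate inhibition score of at least 50 and every replicate individually at or above 50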
rRNA inh HTS: reduced GFP signal of wild-type E. coli, primary screen, bacterial rRNA inhibitor project, GFP/RFP fluorescence, OD600, single point | E. coli WT GFP vs humanized-ribosome RFP mutants, 24 h; active compounds read low; DMSO median 0, no signal -100 | GFP signal change (wild-type ribosome), % (test concentration not listed) | hit rate 1.6% among 350,000;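 active means significant combined selectivity score with lowered wild-type GFP, culture density cut under 30%, mutant RFP and density less affected; inactive means any of these conditions unmet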
FN deposit inh: inhibitors of fibronectin matrix deposition, primary screen, AH1F cells, Alexa488-fibronectin fluorescence, plate reader; AID 743247, 2014; hit rate 0.086% among 350,000; AH1F fibroblasts, overnight; inhibition, % at 12.6 µM;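 active means mean inhibition across replicates of 30% or more, regardless of how many single replicates reach that level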
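Assay system: AH1F fibroblasts assembling fluorescent fibronectin matrix; Amount: 10000 AH1F cells per well; Buffer or medium: DMEM, 2% serum; Probe or stimulus: Alexa488-fibronectin, 24 nM final in well; Doses: single compound dose, delivered by pin transfer; Incubation: 1 h adhesion, overnight exposure; Measured by: fluorescence 485/525 nm; Read-out: fibronectin deposition inhibition.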
miR122 inh: miR-122 Renilla sensor signal increase in Huh7, primary screen, miR-122 inhibitor project, cell-based, single point, plate reader; Huh7 miR-122 Renilla luciferase sensor, 48 h; neutral wells = 0, positive control = 100; activation (reporter increase), % at 12.5 µM; hit rate 0.3% among 340,000; AID 602342, 2012;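 active means mean replicate activation score at least 90 and every replicate individually at or above 90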;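 further: higher luciferase means less miR-122 activity so hits act as miR-122 inhibitors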
S100A4 MyoIIA: inhibitors of S100A4-myosin IIA peptide binding, primary screen, biochemical, fluorescence polarization, TAMRA-MyoIIA peptide; Protein S100-A4 (Homo sapiens), P26447; inhibition, % at 10.7 µM; hit rate 0.14% among 360,000; AID 652163, 2013;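 active means mean inhibition of at least 70% across replicates, with every replicate also reaching that level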
Target sequence (P26447 whole entry, looked up): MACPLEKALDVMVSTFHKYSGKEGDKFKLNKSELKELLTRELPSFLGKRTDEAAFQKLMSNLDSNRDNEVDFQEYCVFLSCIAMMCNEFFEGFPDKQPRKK
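incubation = readout 5 min after mixing, signal stable up to 60 min | system = S100A4 monomer protein | buffer or medium = HEPES pH 7.2 with CaCl2, KCl, NaCl, DTT, Triton | benchmarks = neutral control DMSO, positive control TFP | also added = fluorescent myosin IIA peptide, 5 nM | compound dosing = one concentration per compound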
Vif inh: HIV Vif self-association inhibitors, primary screen, imaging, HEK293T, single point. HEK293T cells, Vif self-association by quenched fluorescence, 24 h. inhibition, % at 7.49 µM. hit rate 0.35% among 340,000. AID 602346, 2012; in the data active means inhibition above about 50%, passing the limit was not always enough
Each line names hits and unclear results; the compound was inactive in the other large screens; ! = a repeat was not active; [ ] = remark or other dose. Most compounds without a hit are left out; they make up all but 2.6% or so of the library.

Nc1ccccc1O	none (no result: Env fusion inh, rRNA inh HTS, FN deposit inh, S100A4 MyoIIA)
Nc1ccc(C(=O)OCc2nc3cc4ccccc4cc3[nH]2)cc1	none
Oc1ccc(/C=N/Nc2ccnc3cc(Cl)ccc23)c(O)c1	rRNA inh HTS -32.7
Cc1nnc2ccc(-c3ccc(NS(=O)(=O)c4ccccc4F)cc3)nn12	none (no result: miR122 inh)
Cc1ccc(NC(=O)COC(=O)C2CC3C=CC2C3)cc1S(=O)(=O)N1CCCCC1 (stereo not given)	rRNA inh HTS -26
COc1ccc(OC)c(S(=O)(=O)Nc2ccc(F)cc2)c1	none (no result: Env fusion inh, FN deposit inh)
Cc1ccccc1N1CCN(C(=O)c2ccc(Oc3ccc(C(F)(F)F)cn3)cc2)CC1	Env fusion inh 68 (no result: rRNA inh HTS, S100A4 MyoIIA)
O=C(C1CC1)N1CCC(c2nc(-c3ccc(S(=O)(=O)NCC4CCCO4)cc3)no2)CC1 (stereo not given)	none (no result: Env fusion inh, FN deposit inh, miR122 inh)
COc1cccc2c(=O)c(C(=O)NCc3cccs3)c[nH]c12	none (no result: rRNA inh HTS, S100A4 MyoIIA)
CCCC#Cc1ccc2c(c1)O[C@@H](CN(C)S(=O)(=O)c1cccc(F)c1)[C@@H](C)CN([C@H](C)CO)S2(=O)=O	Env fusion inh 64[16.7 µM] (no result: FN deposit inh, Vif inh)
CC1(C)CC(N2CCCC2)=CC(=[N+]2CCCCCC2)C1	rRNA inh HTS -20.6 (no result: FN deposit inh, miR122 inh)
NS(=O)(=O)c1ccc(CCNC(=O)C2CCN(C(=O)Nc3ccccc3)CC2)cc1	Vif inh 55.0
C[C@@H]1CCCCO[C@H](CN(C)C(=O)C2CCCCC2)[C@H](C)CN([C@@H](C)CO)C(=O)c2cc(NC(=O)Nc3cccc4ccccc34)ccc2O1	none (no result: FN deposit inh, Vif inh)
COc1ccc(NC(=O)C2CCC2)cc1S(=O)(=O)Nc1cc(C)ccc1Br	miR122 inh 170 (no result: FN deposit inh)
O=C(O)c1ccc(NC2=C/C(=N/S(=O)(=O)c3ccccc3)c3ccccc3C2=O)cc1	Env fusion inh inconclusive (no result: FN deposit inh)
C[C@H](CO)N1C[C@H](C)[C@H](CN(C)S(=O)(=O)c2ccc(F)cc2)Oc2c(NC(=O)CCCCCC(=O)Nc3ccccc3N)cccc2C1=O	none (no result: Env fusion inh, FN deposit inh, miR122 inh, Vif inh)
Cc1csc(NC(=O)c2cc3c(s2)-c2ccccc2OC3)n1	none
COc1ccc(NS(=O)(=O)c2cc(OC)ccc2OC)cc1	miR122 inh inconclusive
COc1ccc(C(C)=O)cc1CC1(C)C(=O)Nc2ccc(-c3ccccc3OC)cc21 (stereo not given)	Env fusion inh 70
O=C1[C@H]2[C@@H](c3ccc(F)cc3)N3C(=O)N(c4cccc(F)c4)C(=O)[C@@]3(Cc3ccccc3)[C@H]2C(=O)N1C1CCCCC1	Env fusion inh 95.0
Cc1cccc(-n2c(SCC(=O)NCc3ccco3)nc3ccccc3c2=O)c1	Env fusion inh 62 (no result: rRNA inh HTS, S100A4 MyoIIA)
COc1cc(CNc2ncnc3c2ncn3[C@H]2CN(CCN3CCOCC3)C[C@@H](CO)O2)cc(OC)c1OC	Vif inh 70
Oc1[nH]c(=S)sc1/C=C1\C(c2ccccc2)=Nc2ccccc21	Vif inh 69 (no result: Env fusion inh, rRNA inh HTS, miR122 inh, S100A4 MyoIIA)
COc1ccc(CCNC(=O)CCCCC(=O)NCCc2ccc(OC)cc2)cc1	none
Cc1ccc(S(=O)(=O)Nc2ccc3c(c2)C(=O)N([C@H](C)CO)C[C@@H](C)[C@H](CN(C)S(C)(=O)=O)OCCCC[C@@H](C)O3)cc1	S100A4 MyoIIA 125.2 (no result: Vif inh)
COc1ccc(OCC(=O)N2c3ccccc3CC2C)c([N+](=O)[O-])c1 (stereo not given)	rRNA inh HTS -24.4 (no result: Env fusion inh)
C[C@@H]1CN([C@@H](C)CO)S(=O)(=O)c2ccc(C3=CCCC3)cc2O[C@H]1CN(C)Cc1ccccc1F	none (no result: FN deposit inh, Vif inh)
C/C(=N\NC(=O)c1cccc(Cl)c1)C1C(=O)c2ccccc2C1=O	Env fusion inh 56.9
O=C(N/N=C/C(Br)=C/c1ccccc1)C1CC1	none (no result: miR122 inh)
C[C@H](CO)N1C[C@H](C)[C@@H](CN(C)C(=O)C2CCOCC2)Oc2cc(C3=CCCC3)ccc2S1(=O)=O	none (no result: Vif inh)
COc1cc([N+](=O)[O-])ccc1NC(=S)NNC(=O)c1ccc2c(c1)OCO2	rRNA inh HTS -17 (no result: FN deposit inh, Vif inh)
CC(=O)C1=C(C)N(Cc2ccc(Br)cc2)C(=S)NC1c1cccc(Br)c1 (stereo not given)	Env fusion inh inconclusive (no result: miR122 inh, Vif inh)
Cc1ccc(C(c2nnnn2CS(=O)(=O)c2ccc(C)cc2)N2CCCC2)cc1 (stereo not given)	Env fusion inh 73
COc1ccc(NC(=O)CSc2nc3ccccc3c(=O)n2CCCN2CCC(C)CC2)c(OC)c1	none
NS(=O)(=O)c1ccc(NC(=O)Cc2cccs2)cc1	none
Cn1c(=O)c(-c2cc(=O)[nH][nH]2)c(O)c2ccccc21	rRNA inh HTS -34
CN(C)/C=C/c1oc2ccc(O)cc2c1[N+](=O)[O-]	rRNA inh HTS -30 (no result: miR122 inh)
COc1ccc(C(=O)OCC(=O)c2c[nH]c3ccccc23)c(OC)c1	none
O=C(C[C@@H]1C[C@@H]2c3cc(NC(=O)C4CCOCC4)ccc3O[C@@H]2[C@H](CO)O1)NCc1ccccc1F	Env fusion inh 71.4[16.7 µM] (no result: Vif inh)
Cc1cccc(COC[C@H](Cc2ccccc2)N2CCN(C(=O)c3ccc(C(F)(F)F)cc3)CCC2=O)c1	none (no result: miR122 inh, Vif inh)
C[C@@H](NC(=O)C[C@@H]1C=C[C@H](NC(=O)C2CCOCC2)[C@@H](CO)O1)c1ccccc1	none (no result: FN deposit inh, miR122 inh, Vif inh)
N#CC(c1nc2ccccc2nc1N1CCCC1)S(=O)(=O)c1ccccc1 (stereo not given)	none (no result: rRNA inh HTS, FN deposit inh, S100A4 MyoIIA, Vif inh)
CCCNC(=O)N1CC2(CN(Cc3ccc(F)cc3)C2)c2c([nH]c3cc(OC)ccc23)[C@@H]1CO	none (no result: Env fusion inh, FN deposit inh, miR122 inh, Vif inh)
Cn1c(CN2CCCCC2)nc2cc(NC(=O)c3ccc(Cl)cc3)ccc21	Env fusion inh 79 (no result: rRNA inh HTS, S100A4 MyoIIA)
Cc1ccc(S(=O)(=O)Nc2ccc3c(c2)C(=O)N([C@@H](C)CO)C[C@@H](C)[C@H](CN(C)S(=O)(=O)c2ccc(C)cc2)O3)cc1	none (no result: FN deposit inh, Vif inh)
C[C@H]1CN([C@@H](C)CO)C(=O)c2cc(C#CCc3ccccc3)cnc2O[C@H]1CN(C)Cc1ccccc1	none (no result: Env fusion inh, FN deposit inh, miR122 inh, Vif inh)
CCOC(=O)c1c(N)sc(C(=O)Nc2ccccc2)c1C	none (no result: FN deposit inh, miR122 inh)
O=C(c1ccccc1)N1CCC(c2nc(-c3ccc(S(=O)(=O)NCC4CCCO4)cc3)no2)CC1 (stereo not given)	Env fusion inh 87 (no result: rRNA inh HTS, S100A4 MyoIIA)
Cc1cc(C(=O)N/N=C/c2ccccc2)c(C)o1	none
C=CCOc1ccc(/C=C2\SC(=S)N(C(C(=O)O)c3ccccc3)C2=O)cc1 (stereo not given)	rRNA inh HTS -42 (no result: miR122 inh)
